Hits are enriched below; roughly 2.9% of the tested compounds scored in any of these assays.
ZTA DNA inh: blocks Epstein-Barr virus ZTA, an EBNA-1 counter-screen; ZTA-DNA binding, fluorescence polarization; inhibition, % at 11 µM; hit rate 0.15% among 320,000; in the data active means inhibition above about 33%
Target sequence (P03206 whole entry, looked up): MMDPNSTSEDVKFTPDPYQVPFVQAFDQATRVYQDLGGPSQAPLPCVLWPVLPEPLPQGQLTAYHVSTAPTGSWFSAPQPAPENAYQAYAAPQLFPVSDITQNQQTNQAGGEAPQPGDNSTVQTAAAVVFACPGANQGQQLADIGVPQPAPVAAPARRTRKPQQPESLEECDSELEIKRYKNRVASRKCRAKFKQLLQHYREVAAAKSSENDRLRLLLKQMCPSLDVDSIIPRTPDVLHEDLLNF
PfG6PD inh: PfG6PD (Plasmodium falciparum) enzyme inhibition. PfGluPho enzyme, NADPH resazurin-diaphorase fluorescence. inhibition, % at 20 µM. hit rate 0.78% among 350,000. AID 504690;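 active means inhibition reaching at least a set limit at 20 µM in the primary screen, cut at about 59% in these data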;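 further: 0% = DMSO wells with substrate and 100% = DMSO wells lacking glucose-6-phosphate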
EBNA-1 inh: blocks EBNA-1 binding to DNA. EBNA-1 DNA binding, fluorescence polarization. hit rate 0.34% among 300,000. inhibition, % at 14.8 µM; in the data active means inhibition above about 28%
UBC13 inh: blocks human UBC13 polyubiquitin chain formation; P61088; TR-FRET; inhibition, % at 20 µM; hit rate 0.47% among 330,000; AID 485273; in the data active means inhibition above about 45%, passing the limit was not always enough
Target sequence (P61088 whole entry, looked up): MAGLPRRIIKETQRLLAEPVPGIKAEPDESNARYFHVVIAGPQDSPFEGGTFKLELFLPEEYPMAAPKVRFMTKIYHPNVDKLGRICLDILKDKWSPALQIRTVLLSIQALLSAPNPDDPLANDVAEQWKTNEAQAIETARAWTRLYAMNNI
M18AAP inhibitor: PfM18AAP enzyme inhibition | AID 1822 | inhibition, % at 7.35 µM | recombinant PfM18AAP, H-Glu-NHMec fluorogenic cleavage | hit rate 1.2% among 290,000;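 active means inhibition above the campaign mean inhibition over all tested compounds plus 3 SD, cut at about 28% in these data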;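 further: 0% = plate median of test compound wells and 100% = 2 mM ZnCl2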
Apaf-1 inh: inhibitors of human Apaf-1 apoptosome | reconstituted apoptosome caspase-3 activity, DEVD-Rh110 fluorescence | AID 489030 | O14727 | inhibition, % at 20 µM | hit rate 0.71% among 330,000; active means inhibition of at least 40% at 20 µM;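 further: plate controls were DMSO wells for no effect and DEVD-CHO caspase inhibitor wells for full effect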
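Assay system: Apoptosome proteins | Medium: pH 7.5 Hepes buffer with CHAPS, BSA, DTT | Also added: Cytochrome c and DEVD-Rh110 substrate | Times: 30 min plus 50 min, RT | Detection: Rhodamine 110 fluorescence at Ex 480/Em 540 nm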
Apaf-1 inh conf: Apaf-1 inhibition, single-dose confirmed. hit rate 25% among 1,800. shares compounds with Apaf-1 inh. reconstituted apoptosome, caspase-3 DEVD-Rh110 fluorescence. inhibition, % at 20 µM. AID 504614;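 active means mean inhibition of at least 40% at 20 µM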;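 further: plate controls were DMSO wells for no effect and DEVD-CHO caspase inhibitor control wells for full effect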
Rh110 quench: counter-screen for Apaf-1 inhibitors: fluorescence interference | AID 504615 | 1,800 tested, under 10 active | activation (fluorescence interference), % at 20 µM | Rh110 fluorescence interference, quenched caspase reaction | shares compounds with Apaf-1 inh;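 active means signal rise of 40% or more at 20 µM, treated as a fluorescence artifact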
Apaf1 inh interf: counter-screen for Apaf-1 inhibitors: fluorescence interference, dose response; shares compounds with Apaf-1 inh; fluorescence interference counterscreen, Apaf-1 assay format; IC50, µM; 460 tested, under 10 active; AID 588538; call rule not given here
Numbers without * were called inactive; u = inconclusive; x = no result shown.

SMILES	ZTA DNA inh	PfG6PD inh	EBNA-1 inh	UBC13 inh	M18AAP inhibitor	Apaf-1 inh	Apaf-1 inh conf	Rh110 quench	others
O=C(c1ccccc1)c1coc2ccc(O)c(Cl)c12	-13.5	1.4	-8.1	27.9	8.9	-16.1	x	x
COC(=O)CCC(=O)OC1(C)C(=O)C=C2C=C(C3CC3)N(C3CCCC3)C=C2C1=O (stereo unspecified)	6.6	53.0	6.1	-78.4	x	67.5*	38.3	7.8
CC(C)C(C(=O)O)N1C(=O)/C(=C/C=C/c2ccco2)SC1=S (stereo unspecified)	99.3*	32.1	41.5*	u	16.2	45.7*	48.4*	6.0	Apaf1 inh interf=>100
Oc1cc(NCCc2cccnc2)cc2cccnc12	x	1.8	x	27.6	x	56.0*	47.1*	4.8	Apaf1 inh interf=>100
NS(=O)(=O)c1ccc(CCNC(=O)C(=O)c2cn(CC(=O)N3CCCC3)c3ccccc23)cc1	-15.0	-7.5	-7.2	-4.8	-1.9	0.7	x	x
O=C1C(Cl)=C(N2CCCCC2)C(=O)C(Cl)=C1c1cnc(N2CCCCC2)s1	x	87.6*	x	-25.8	20.8	47.7*	25.5	6.4
CC/C(Cc1ccccc1)=N/NC(=O)c1cccc(Br)c1	7.8	13.0	-2.5	-3.3	2.6	-0.5	x	x
C[C@H](CO)N1C[C@H](C)[C@@H](CN(C)Cc2ccc(Oc3ccccc3)cc2)Oc2c(NC(=O)C3CC3)cccc2C1=O	x	37.5	x	15.6	x	43.4*	22.2	-4.5
CCOC(=O)c1ccc2ncc(C(=O)OCC)c(NCCN3CCOCC3)c2c1	11.2	17.6	3.3	4.2	1.5	-1.5	x	x
NNc1nc2ccccc2nc1C(F)(F)F	-1.1	46.5	-6.5	-6.2	-8.0	7.5	x	x
Cc1ccc(-c2noc(CCC(=O)NCCN3CCN(Cc4ccccc4)CC3)n2)cc1	-9.3	-12.7	2.8	7.5	1.5	10.3	x	x
CC(Sc1nccn1C)C(=O)Nc1ccccc1 (stereo unspecified)	17.6	-0.5	-9.5	0.2	-3.3	7.7	x	x
NC(=O)CSc1nnc2n(N)c(=O)c3ccccc3n12	-11.8	-13.3	-3.0	22.8	-4.0	1.3	x	x
Cc1ccccc1-c1cc2c(nn1)-c1ccccc1C2=O	-3.4	-5.5	4.0	-31.4	-19.3	97.1*	60.7*	-6.5	Apaf1 inh interf=>100
COc1ccc(NC2=C(NCCO)C(=O)c3ccccc3C2=O)cc1	-11.4	7.8	-0.3	-41.0	-11.2	69.6*	44.8*	6.0	Apaf1 inh interf=>100
CN(C)CCCN(C(=O)CCc1ccccc1)c1nc2ccc(Cl)cc2s1	7.2	28.9	3.3	35.6	1.7	44.4*	12.3	10.3
Cc1nn(CC(=O)NCCCN2CCC(N3CCCCC3)CC2)c(=O)c2cc(-c3ccccc3)nn12	3.4	-7.3	-0.1	21.2	1.5	21.4	x	x
CN(CC(=O)Nc1ccc(Cl)c(C(F)(F)F)c1)C(=O)CC1Sc2ccccc2NC1=O (stereo unspecified)	3.7	41.3	1.8	17.1	4.6	50.9*	46.6*	18.7	Apaf1 inh interf=>100
CCC(CO)Oc1cc(NCc2cccc(Cl)c2)c2ncn(C(C)C)c2c1 (stereo unspecified)	x	37.4	x	7.1	x	72.6*	37.2	9.2
O=C(/C=C/c1cn(-c2ccccc2)nc1-c1cccc(Cl)c1)N1CCN(c2ccccn2)CC1	-7.8	10.8	13.8	15.6	-1.1	10.4	x	x
COc1ccc(SC[C@H](C)CN2CC[C@H](NC(=O)OCc3ccccc3)CCC2=O)cc1	x	6.5	x	5.9	x	70.3*	20.4	-0.9
CCN(CC)CCCN=C1N[C@@H](c2cccc(F)c2)C(C(=O)OC)=C(C)N1Cc1ccccc1	x	1.1	x	21.8	x	9.2	x	x
COc1cc(Cl)ccc1OCc1cc(C(=O)NCc2cc(C(C)C)no2)no1	-15.2	4.3	4.5	4.3	-6.9	13.0	x	x
CCC(CO)Oc1cc(NCc2ccncc2)c2ncn(C(C)C)c2c1 (stereo unspecified)	x	6.4	x	2.3	x	41.3*	16.7	-392.7
CN(Cc1ccc(F)cc1)C(=O)CNC(=O)c1cccs1	12.0	-1.3	x	27.0	x	55.9*	41.1*	3.8	Apaf1 inh interf=>100
SMILES	ZTA DNA inh	PfG6PD inh	EBNA-1 inh	UBC13 inh	M18AAP inhibitor	Apaf-1 inh	Apaf-1 inh conf	Rh110 quench	others
O=c1[nH]c(=O)n(C2CCCCCC2)c(O)c1C=NCc1ccc(F)cc1	9.1	10.2	3.5	8.8	-2.8	40.4*	23.5	6.5
CC1(C)CNc2cc(N)ccc2S1	-11.0	25.5	3.0	-27.8	3.2	50.0*	69.5*	7.6	Apaf1 inh interf=>100
O=C(CCS(=O)(=O)c1ccc(Cl)cc1)Nc1ccccc1Br	-4.4	-2.1	-4.5	7.7	-3.9	-1.6	x	x
Cn1c(SCC(=O)NCc2ccc(F)cc2)nc2ccccc21	-7.4	9.7	-0.5	-1.6	-8.0	0.0	x	x
O=C(NC(=S)Nc1ccc(S(=O)(=O)N2CCCC2)cc1)c1cccs1	13.8	-6.9	-8.0	8.3	-1.1	0.8	x	x
CCN(CC(=O)Nc1ccccc1C(F)(F)F)C(=O)c1ccccc1SCC(=O)N1CCCC1	-13.2	-12.3	-9.9	15.7	x	42.9*	28.6	-6.4
COc1cccc(NC(=O)[C@H](NC(=O)[C@@H]2Cc3ccccc3CN2)c2ccccc2)c1	-1.6	15.6	-6.6	10.3	2.3	7.4	x	x
CN1CCN(S(=O)(=O)c2cccc(C(=O)Nc3cc(C(F)(F)F)ccc3N3CCCCC3)c2)CC1	1.6	22.7	-15.6	16.7	x	40.5*	22.8	7.6
N#Cc1ccsc1NC(=O)c1ccc(Cl)c([N+](=O)[O-])c1	-15.3	-3.6	-4.6	-16.1	11.4	47.9*	6.3	-3.5
CN1/C(=C\C(=O)c2cccs2)C(C)(C)c2ccccc21	-9.4	58.8	-9.9	2.2	4.0	9.7	x	x
CCN(CC)C(=O)[C@H]1CC(CC(=O)NC/C=C(\C)CCC=C(C)C)C(=O)N2CCc3c([nH]c4ccc(OC)cc34)[C@]12C (stereo partly specified)	x	28.9	x	x	x	41.6*	24.3	9.8
C=C1CCN(c2ccc(C(=O)NCCC)cc2[N+](=O)[O-])CC1	2.5	10.2	7.4	-18.5	x	12.9	x	x
CCC(CN(C)C)Oc1cc(NCc2ccccc2)c2ncn(C(C)C)c2c1 (stereo unspecified)	x	58.2	x	-31.3	x	97.9*	80.4*	4.7	Apaf1 inh interf=>100
Cc1ccc(SCC(=O)OCC(=O)NCCNC(=O)COC(=O)CSc2ccc(C)c(C)c2)cc1C	-7.2	3.0	-16.0	11.3	x	40.1*	20.2	16.4
COc1ccc2c(c1)Cc1sc(NC(=O)c3ccccc3)nc1-2	-0.3	13.0	0.2	-13.9	-0.7	83.5*	60.2*	6.3	Apaf1 inh interf=>100
COc1ccc(Cn2nnnc2C(C(C)C)N2CCN(c3ccccc3OC)CC2)cc1 (stereo unspecified)	4.6	-9.6	9.1	-5.9	-13.5	18.0	x	x

Screens (PubChem BioAssay)
